The subject of test [1] is Human immunodeficiency virus 2. The experiment in a line: Inhibition of human immunodeficiency virus-2 (HIV-2) induced cytopathicity in CEM cells. It is filed as functional, organism-based. The settings on record: Human immunodeficiency virus 2, CCRF-CEM. (Damage to the host cells serves as the signal in cytopathic effect assays.)
Test [2] has as its system Human alphaherpesvirus 3. The experiment in a line: Antiviral activity in TK+ varicella zoster virus (VZV) OKA strain in HEL cell culture. The following applies: Human alphaherpesvirus 3, HEL. It is filed as functional, organism-based.
The subject of test [3] is Human alphaherpesvirus 1. As to the kind of experiment: Antiviral activity against thymidine kinase deficient herpes simplex virus-1 HSV-1 TK- B2006 strain in E6SM cell culture. The settings on record: Human alphaherpesvirus 1, E6SM. The test is classed as functional, organism-based. Put shortly: (§1)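 Confluent cell monolayers in microtiter trays were inoculated with 100 CCID50 of virus. After 1 h adsorption the residual virus was removed. Cells were then incubated with serial compound concentrations (400, 200, 100, ... µg/mL). Cytopathicity was scored once it was complete in untreated infected controls. The value is the 50% inhibitory concentration, or the concentration reducing plaque formation by 50%, in µg/mL.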

Test [4] concerns Human alphaherpesvirus 2. As to the kind of experiment: Antiviral activity in herpes simple virus-2 (HSV-2) Lyons strain in E6SM cell culture. It is filed as functional, organism-based. The settings on record: Human alphaherpesvirus 2, E6SM. The essentials:
as §1

In test [5] the test system is Vaccinia virus. The experiment in a line: Antiviral activity against vaccinia virus (VV) in E6SM cell culture. The following applies: Orthopoxvirus vaccinia. It is filed as functional, organism-based.
Test [6] relates to Human immunodeficiency virus 1. The experiment in a line: Inhibition of human immunodeficiency virus-1 (HIV-1) induced cytopathicity in human MT-4 cells. It is filed as functional, organism-based. The following applies: Human immunodeficiency virus 1, MT4. The essentials:
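MT-4 cells (~4 × 10⁵ cells/mL) were infected with HIV-1(IIIB) at 100 CCID50 per µL. Infected cells were seeded into wells containing compound dilutions and incubated 5 days at 37 °C. Viable cells were then counted by trypan blue exclusion in a blood cell counting chamber.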

Test [7] has as its system Human alphaherpesvirus 3. The experiment in a line: Antiviral activity in TK+ varicella zoster virus (VZV) YS strain in HEL cell culture. The settings on record: Human alphaherpesvirus 3, HEL. It is filed as functional, organism-based.
Test [8] concerns Human betaherpesvirus 5. As to the kind of experiment: Antiviral activity against cytomegalovirus (CMV) AD169 strain in HEL cell culture. The following applies: Human betaherpesvirus 5, HEL. It is filed as functional, organism-based. Put shortly:
as §1

Test [9] in a line: Antiviral activity against herpes simplex virus-1 KOS in E6SM cell culture. It is filed as functional, cell-based. The following applies: Human alphaherpesvirus 1, E6SM. The essentials:
as §1

For test [10], the system named is Human alphaherpesvirus 3. The experiment in a line: Antiviral activity in TK+ varicella zoster virus (VZV) 07/1 strain in HEL cell culture. The test is classed as functional, organism-based. The settings on record: Human alphaherpesvirus 3, HEL.
Test [11] deals with Human immunodeficiency virus 1. The experiment in a line: Inhibition of human immunodeficiency virus-1 (HIV-1) induced cytopathicity in CEM cells. The test is classed as functional, organism-based. The settings on record: Human immunodeficiency virus 1, CCRF-CEM. Put shortly: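 CEM cells (~3 × 10⁵ cells/mL) were infected with HIV-1(IIIB) at 100 CCID50 per µL. Infected cells were plated with compound dilutions and incubated 4 days at 37 °C. Giant cell formation was then examined microscopically.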

Test [12] concerns Moloney murine sarcoma virus. The experiment in a line: Compound was tested for anti-retroviral activity against moloney murine sarcoma virus (MSV) in murine C3H/3T3 embryo fibroblast cell culture. The test is classed as functional, organism-based. The essentials:
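C3H/3T3 fibroblasts were seeded at 5 × 10⁵ cells/mL. After 24 h they were infected with 80 focus-forming units of MSV for 90-120 min at 37 °C; the virus came from tumours induced by intramuscular inoculation of 3-day-old NMRI mice. The medium was then replaced with fresh medium containing various compound concentrations. Transformation was scored microscopically after 6 days.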

Test [13] deals with Cytomegalovirus. The experiment in a line: Antiviral activity against cytomegalovirus (CMV) Davis strain in HEL cell culture. The test is classed as functional, organism-based. The following applies: Human betaherpesvirus 5, HEL. Put shortly:
as §1

Test [14] is described as follows: Antiviral activity against thymidine kinase deficient herpes simplex virus-1 HSV-1 TK- VMW-1837 strain in E6SM cell culture. The test is classed as functional, cell-based. The settings on record: Human alphaherpesvirus 1, E6SM. The essentials:
as §1

For orientation: IC50 means the concentration that gives 50% inhibition.

Values after ≈ are worked out from the molar mass of the structure shown.

With `Nc1nc(N)c2nnn(C[C@@H](CO)OCP(=O)(O)O)c2n1`, the IC50 was greater than 100 µg/mL in test [1]; 9 µg/mL (≈ 28.2 µM) in [2]; 20 µg/mL (≈ 62.7 µM) in test [3]; 40 µg/mL (≈ 125 µM) in test [4]; 20 µg/mL (≈ 62.7 µM) in test [5]; greater than 100 µg/mL in test [6]. The IC50 in test [7] was 6 µg/mL (≈ 18.8 µM); in test [8] it was 100 µg/mL (≈ 313 µM); in test [9] it was 20 µg/mL (≈ 62.7 µM); in test [10], 6 µg/mL (≈ 18.8 µM); in test [11], greater than 100 µg/mL; in test [12] it was 1 µg/mL (≈ 3.13 µM). Further, the figures for the IC50 in [13] and in test [14] were 100 µg/mL (≈ 313 µM) and 40 µg/mL (≈ 125 µM), respectively.

As to `C[C@H](Cn1nc2ncnc(N)c2n1)OCP(=O)(O)O`, the concentration for half-maximal inhibition (IC50) in test [1] was greater than 100 µg/mL; in test [2] it was 10 µg/mL (≈ 34.7 µM); in test [3], 150 µg/mL (≈ 520 µM); in [4], 100 µg/mL (≈ 347 µM); in [5], greater than 400 µg/mL; in test [6], greater than 100 µg/mL. The IC50 in [7] is 5 µg/mL (≈ 17.3 µM); in [8], greater than 40 µg/mL; in [9], 150 µg/mL (≈ 520 µM); in [10], 5 µg/mL (≈ 17.3 µM); in test [11] it was greater than 100 µg/mL; in test [12], 2.9 µg/mL (≈ 10.1 µM). Further, the figures for the half-maximal inhibitory concentration (IC50) in [13] and in test [14] were greater than 40 µg/mL and 100 µg/mL (≈ 347 µM), respectively.

For the compound `C[C@H](Cn1nnc2c(N)nc(N)nc21)OCP(=O)(O)O`, the IC50 was 40 µg/mL (≈ 132 µM) in test [1]; greater than 50 µg/mL in test [2]; 300 µg/mL (≈ 989 µM) in test [3]; 300 µg/mL (≈ 989 µM) in [4]; greater than 400 µg/mL in [5]; 44.4 µg/mL (≈ 146 µM) in test [6]. In addition, the IC50 is greater than 50 µg/mL in [7]; greater than 50 µg/mL in [8]; 300 µg/mL (≈ 989 µM) in [9]; greater than 50 µg/mL in test [10]; 30 µg/mL (≈ 98.9 µM) in test [11]; 1.58 µg/mL (≈ 5.21 µM) in test [12]. Further, the IC50 is greater than 50 µg/mL in test [13] and 300 µg/mL (≈ 989 µM) in test [14].

With `Nc1nc(O)c2nnn(CCOCP(=O)(O)O)c2n1`, the IC50 is 2 µg/mL (≈ 6.89 µM) in test [1]; 0.4 µg/mL (≈ 1.38 µM) in test [2]; 7 µg/mL (≈ 24.1 µM) in test [3]; 2 µg/mL (≈ 6.89 µM) in test [4]; 0.7 µg/mL (≈ 2.41 µM) in [5]; 2 µg/mL (≈ 6.89 µM) in [6]. Besides, the IC50 in [7] worked out at 0.04 µg/mL (≈ 0.138 µM); in test [8], 2.3 µg/mL (≈ 7.93 µM); in [9] it was 2 µg/mL (≈ 6.89 µM); in test [10], 0.1 µg/mL (≈ 0.345 µM); in [11], 2 µg/mL (≈ 6.89 µM); in [12], 0.32 µg/mL (≈ 1.1 µM). In addition, the IC50 in [13] amounted to 2.3 µg/mL (≈ 7.93 µM); in [14], 2 µg/mL (≈ 6.89 µM).

As to `C[C@H](Cn1nnc2c(N)ncnc21)OCP(=O)(O)O`, the IC50 in test [1] was 10 µg/mL (≈ 34.7 µM); in [2], 8 µg/mL (≈ 27.8 µM); in [3], 70 µg/mL (≈ 243 µM); in test [4] it was 100 µg/mL (≈ 347 µM); in test [5], greater than 400 µg/mL; in test [6], 5.2 µg/mL (≈ 18 µM). Also, the IC50 was 8 µg/mL (≈ 27.8 µM) in test [7]; greater than 40 µg/mL in test [8]; 70 µg/mL (≈ 243 µM) in [9]; 5 µg/mL (≈ 17.3 µM) in test [10]; 7 µg/mL (≈ 24.3 µM) in [11]; 0.85 µg/mL (≈ 2.95 µM) in test [12]. Besides, the IC50 in test [13] is greater than 40 µg/mL; in test [14], 100 µg/mL (≈ 347 µM).

Regarding `C[C@@H](Cn1nnc2c(O)nc(N)nc21)OCP(=O)(O)O`, the half-inhibitory concentration (IC50) in [1] was 85 µg/mL (≈ 279 µM); in [2] it was 10 µg/mL (≈ 32.9 µM); in test [3], greater than 400 µg/mL; in test [4], 300 µg/mL (≈ 986 µM); in [5] it was 300 µg/mL (≈ 986 µM); in [6], 52.7 µg/mL (≈ 173 µM). The IC50 is 4 µg/mL (≈ 13.1 µM) in test [7]; greater than 40 µg/mL in test [8]; 300 µg/mL (≈ 986 µM) in [9]; greater than 40 µg/mL in test [10]; 40 µg/mL (≈ 131 µM) in [11]; 27 µg/mL (≈ 88.8 µM) in [12]. Besides, the IC50 is greater than 40 µg/mL in test [13] and 300 µg/mL (≈ 986 µM) in test [14].
